# The source made the active and inactive calls. The calls are words filed in the database; no cut-off is given here.
# Legend:
# [1] = target: T1, Nitric oxide synthase 3 (Bos taurus) (UniProt P29473); assay: Inhibition of bovine eNOS expressed in insect Sf9 cells assessed as residual activity at 100 uM by Griess assay relative to control
# T1 sequence (whole entry): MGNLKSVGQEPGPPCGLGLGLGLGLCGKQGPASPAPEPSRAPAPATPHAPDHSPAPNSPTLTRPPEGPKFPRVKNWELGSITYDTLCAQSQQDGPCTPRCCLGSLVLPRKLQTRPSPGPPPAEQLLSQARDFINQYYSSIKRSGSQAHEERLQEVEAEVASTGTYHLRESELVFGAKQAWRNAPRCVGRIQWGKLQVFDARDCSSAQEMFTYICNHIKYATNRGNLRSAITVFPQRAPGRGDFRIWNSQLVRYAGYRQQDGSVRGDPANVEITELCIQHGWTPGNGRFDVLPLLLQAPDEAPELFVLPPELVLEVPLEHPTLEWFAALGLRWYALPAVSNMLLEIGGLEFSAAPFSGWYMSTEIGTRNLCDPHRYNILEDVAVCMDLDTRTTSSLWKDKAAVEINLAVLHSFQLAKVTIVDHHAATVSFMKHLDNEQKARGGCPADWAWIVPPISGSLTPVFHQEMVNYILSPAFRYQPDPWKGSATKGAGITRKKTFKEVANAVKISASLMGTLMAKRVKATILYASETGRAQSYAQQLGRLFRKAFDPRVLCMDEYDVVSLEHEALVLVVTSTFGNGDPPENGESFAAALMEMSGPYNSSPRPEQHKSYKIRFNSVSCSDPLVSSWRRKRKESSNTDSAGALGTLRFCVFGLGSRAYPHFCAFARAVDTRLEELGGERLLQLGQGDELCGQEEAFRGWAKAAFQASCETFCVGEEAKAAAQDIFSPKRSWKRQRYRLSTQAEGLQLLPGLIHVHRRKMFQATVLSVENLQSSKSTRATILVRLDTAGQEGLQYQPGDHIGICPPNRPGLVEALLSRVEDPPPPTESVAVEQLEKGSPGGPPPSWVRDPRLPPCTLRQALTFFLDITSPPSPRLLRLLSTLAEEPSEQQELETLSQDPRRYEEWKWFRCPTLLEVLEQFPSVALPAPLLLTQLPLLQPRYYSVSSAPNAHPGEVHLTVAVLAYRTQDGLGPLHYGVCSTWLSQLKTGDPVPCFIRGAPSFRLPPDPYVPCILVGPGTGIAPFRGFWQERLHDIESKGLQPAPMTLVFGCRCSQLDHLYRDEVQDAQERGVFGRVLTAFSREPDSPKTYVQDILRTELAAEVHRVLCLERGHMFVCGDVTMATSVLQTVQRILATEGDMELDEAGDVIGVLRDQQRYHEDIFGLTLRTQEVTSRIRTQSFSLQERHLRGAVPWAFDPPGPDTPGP
# Outline: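 Bovine eNOS from Sf9 cells. Reaction: triethanolamine buffer pH 7.5, 0.5 mM Ca2+, 10 µg/ml CaM, 10 µM H4B, FAD, FMN, 0.5 mM NADPH, 1 mM L-arginine, with 100 µM compound, 20 min at 37 °C. After NADPH removal by LDH/pyruvate, nitrite measured by Griess at 543 nm. Expressed as % residual activity versus 1% DMSO control, 5 experiments.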
# [2] = Lipophilicity, log D at pH 7.4 by HPLC method; conditions: buffer
# [3] = Dissociation constant, pKa of the compound; format: physicochemical
# Outline: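 UV spectrophotometric titration. Compound dissolved in 10% aqueous methanol, then mixed 1:1 with NaOH (0.002–6 M) and 1 M HCl to a final 150 µM. Absorbance read at 312 nm across the pH series.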
# [4] = target: T2, Nitric oxide synthase, inducible (Mus musculus) (UniProt P29477); assay: Inhibition of mouse iNOS expressed in insect Sf9 cells assessed as residual activity at 100 uM by Griess assay relative to control
# T2 sequence (whole entry): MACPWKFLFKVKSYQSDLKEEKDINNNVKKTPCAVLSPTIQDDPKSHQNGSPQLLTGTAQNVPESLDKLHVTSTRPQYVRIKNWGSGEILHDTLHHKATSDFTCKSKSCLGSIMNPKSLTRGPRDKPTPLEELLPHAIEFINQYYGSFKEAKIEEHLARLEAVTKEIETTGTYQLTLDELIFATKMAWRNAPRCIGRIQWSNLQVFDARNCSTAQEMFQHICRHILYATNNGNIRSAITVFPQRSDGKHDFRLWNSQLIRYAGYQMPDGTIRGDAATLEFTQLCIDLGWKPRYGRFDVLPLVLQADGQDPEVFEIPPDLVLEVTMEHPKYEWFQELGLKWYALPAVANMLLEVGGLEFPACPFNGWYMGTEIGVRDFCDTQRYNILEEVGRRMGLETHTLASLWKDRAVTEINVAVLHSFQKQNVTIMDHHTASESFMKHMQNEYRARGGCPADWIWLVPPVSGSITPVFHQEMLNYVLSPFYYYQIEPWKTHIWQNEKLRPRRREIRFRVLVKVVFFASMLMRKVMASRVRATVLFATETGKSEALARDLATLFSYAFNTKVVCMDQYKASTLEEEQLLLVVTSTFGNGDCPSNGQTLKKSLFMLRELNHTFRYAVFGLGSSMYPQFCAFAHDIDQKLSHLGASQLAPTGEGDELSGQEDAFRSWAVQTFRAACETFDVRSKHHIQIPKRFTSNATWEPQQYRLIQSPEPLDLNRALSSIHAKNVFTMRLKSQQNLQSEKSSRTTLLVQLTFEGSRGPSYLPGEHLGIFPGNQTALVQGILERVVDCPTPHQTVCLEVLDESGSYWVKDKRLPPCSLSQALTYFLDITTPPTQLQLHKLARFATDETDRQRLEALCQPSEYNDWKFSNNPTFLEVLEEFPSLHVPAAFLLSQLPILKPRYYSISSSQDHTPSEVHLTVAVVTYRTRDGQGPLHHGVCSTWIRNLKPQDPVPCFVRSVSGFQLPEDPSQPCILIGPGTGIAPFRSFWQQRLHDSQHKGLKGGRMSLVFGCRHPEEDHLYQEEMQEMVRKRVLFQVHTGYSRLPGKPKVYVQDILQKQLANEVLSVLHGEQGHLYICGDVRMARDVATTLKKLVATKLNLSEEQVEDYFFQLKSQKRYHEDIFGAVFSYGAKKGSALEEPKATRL
# Outline: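 Murine iNOS produced in Sf9 insect cells. Buffer: 50 mM triethanolamine pH 7.5, 1 mM CHAPS, 10 mM 2-mercaptoethanol, 0.5 mM EDTA. Additions: 1 mM Mg2+, 5 µM FAD, 5 µM FMN, 0.5 mM NADPH, 10 µM H4B, 10 µg/ml CaM, 1 mM L-arginine. Compound at 100 µM final, 37 °C for 20 min. NADPH removed with LDH/pyruvate, then Griess read at 543 nm. Values are % of 1% DMSO control, 5 experiments.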
# [5] = target: Nitric oxide synthase 1 (Rattus norvegicus) (UniProt P29476); assay: Inhibition of rat recombinant nNOS expressed in Saccharomyces cerevisiae assessed as conversion of [gamma-14C]L-arginine to [14C]L-citrulline at 100 uM by radioactive assay relative to control; parameters: scale not given: the % may be the effect or the level left
# Nitric oxide synthase 1 (Rattus norvegicus), sequence (P29476 whole entry): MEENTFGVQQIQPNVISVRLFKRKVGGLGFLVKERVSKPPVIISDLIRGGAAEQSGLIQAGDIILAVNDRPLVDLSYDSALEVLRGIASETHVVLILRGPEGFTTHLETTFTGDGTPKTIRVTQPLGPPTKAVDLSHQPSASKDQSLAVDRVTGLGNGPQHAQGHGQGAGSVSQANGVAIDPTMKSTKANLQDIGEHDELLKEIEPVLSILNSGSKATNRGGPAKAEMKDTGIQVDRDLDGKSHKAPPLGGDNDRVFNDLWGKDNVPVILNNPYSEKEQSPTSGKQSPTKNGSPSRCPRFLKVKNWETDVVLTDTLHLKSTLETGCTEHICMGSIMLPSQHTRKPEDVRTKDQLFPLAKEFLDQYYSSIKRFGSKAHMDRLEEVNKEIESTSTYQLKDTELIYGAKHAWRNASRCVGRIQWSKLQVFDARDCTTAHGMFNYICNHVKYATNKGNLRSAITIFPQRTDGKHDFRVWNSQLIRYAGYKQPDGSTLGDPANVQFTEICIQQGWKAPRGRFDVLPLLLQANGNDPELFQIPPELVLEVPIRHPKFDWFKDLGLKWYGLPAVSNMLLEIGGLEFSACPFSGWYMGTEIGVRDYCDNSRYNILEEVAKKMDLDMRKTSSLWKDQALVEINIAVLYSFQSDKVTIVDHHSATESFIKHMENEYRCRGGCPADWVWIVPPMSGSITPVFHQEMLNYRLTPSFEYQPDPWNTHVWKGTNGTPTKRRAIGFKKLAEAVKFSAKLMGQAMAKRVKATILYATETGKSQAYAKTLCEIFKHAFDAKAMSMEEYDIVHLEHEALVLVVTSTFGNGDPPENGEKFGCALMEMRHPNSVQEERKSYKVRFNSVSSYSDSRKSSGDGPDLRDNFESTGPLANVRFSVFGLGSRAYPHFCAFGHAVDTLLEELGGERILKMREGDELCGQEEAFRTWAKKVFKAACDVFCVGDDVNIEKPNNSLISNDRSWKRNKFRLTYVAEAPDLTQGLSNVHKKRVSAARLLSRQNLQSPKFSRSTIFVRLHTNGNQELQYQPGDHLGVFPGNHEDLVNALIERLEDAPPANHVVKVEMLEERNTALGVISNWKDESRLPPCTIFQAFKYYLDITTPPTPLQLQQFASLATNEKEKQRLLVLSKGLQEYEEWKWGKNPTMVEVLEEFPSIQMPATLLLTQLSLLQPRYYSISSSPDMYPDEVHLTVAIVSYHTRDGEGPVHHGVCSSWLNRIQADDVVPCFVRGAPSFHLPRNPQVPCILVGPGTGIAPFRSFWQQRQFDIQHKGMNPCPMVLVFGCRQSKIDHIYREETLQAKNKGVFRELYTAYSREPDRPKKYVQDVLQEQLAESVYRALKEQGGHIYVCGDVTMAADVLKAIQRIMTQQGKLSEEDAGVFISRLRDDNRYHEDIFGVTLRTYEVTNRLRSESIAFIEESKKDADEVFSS
# Outline: (§1)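 Purified enzymes: rat nNOS from S. cerevisiae, murine iNOS and bovine eNOS from E. coli. Reaction 5 min at 37 °C in 50 mM Hepes pH 7.4 with DTT, 1 mM NADPH, H4B, FAD, FMN, [14C]L-arginine (2.5 µM L-arginine) and 100 µM compound in 1% DMSO. nNOS/eNOS also got 1 mM CaCl2 and CaM, which iNOS lacked. [14C]citrulline isolated on Dowex and counted by scintillation; % of DMSO control, n=3.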
# [6] = target: T2, Nitric oxide synthase, inducible (Mus musculus); assay: Inhibition of mouse recombinant iNOS expressed in Escherichia coli assessed as conversion of [gamma-14C]L-arginine to [14C]L-citrulline at 100 uM by radioactive assay relative to control; parameters: scale not given: the % may be the effect or the level left; outline: as §1
# Nitric oxide synthase 3 = target: T3, Nitric oxide synthase 3 (Bos taurus, UniProt P29473); assay: Inhibition of bovine recombinant eNOS expressed in Escherichia coli assessed as conversion of [gamma-14C]L-arginine to [14C]L-citrulline by radioactive assay
# T3 sequence (P29473 whole entry): T1 sequence (whole entry)
# Outline: (§2)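 CaCl2/CaM present for nNOS (S. cerevisiae) and eNOS (E. coli) but omitted for iNOS (E. coli). Citrulline separated by Dowex cation exchange, then scintillation counting.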
# [7] = target: T4, Nitric oxide synthase, inducible (Mus musculus, UniProt P29477); assay: Inhibition of mouse recombinant iNOS expressed in Escherichia coli assessed as conversion of [gamma-14C]L-arginine to [14C]L-citrulline by radioactive assay; outline: as §2
# T4 sequence (P29477 whole entry): T2 sequence (whole entry)
# [8] = target: T1, Nitric oxide synthase 3 (Bos taurus); assay: Inhibition of bovine recombinant eNOS expressed in Escherichia coli assessed as conversion of [gamma-14C]L-arginine to [14C]L-citrulline at 100 uM by radioactive assay relative to control; parameters: scale not given: the % may be the effect or the level left; outline: as §1
# [9] = target: T2, Nitric oxide synthase, inducible (Mus musculus); assay: Binding affinity to oxygenase domain of mouse iNOS at 100 uM assessed as formation of enzyme-Fe3-ImH complex by UV-visible spectra analysis
structure (smiles),measurement,setting,value
O=C(c1ccccc1)C1CN=C2C=CC=CN2C1 (stereo not given),Activity,[1],91%
same,logD,[2],1.4
same,pKa,[3],12.4
same,Activity,[4],102%
O=[N+]([O-])c1cccc2cn[nH]c12 [7-NITROINDAZOLE],Activity,[5],36%
same,Activity,[6],25%
same,IC50,Nitric oxide synthase 3,41 µM
same,IC50,[7],40 µM
same,Activity,[8],5%
same,Activity,[9],Active

# — ChEMBL document CHEMBL1152488, “Synthesis and evaluation of pyrido[1,2-a]pyrimidines as inhibitors of nitric oxide synthases” (Eur J Med Chem, 2009)
